From ChEMBL document CHEMBL5303300, “EUbOPEN Chemogenomics Library - Multiplex” (2023)
“And” between values parts separate entries of the source, which are not always exact repeats. Identical values can stand only once.

Tested on: HEK-293T
Assay: Multiplex assay against HEK293T
Assay type: toxicity, cell-based
Conditions: human, number of replicates 2
Method in brief: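 Hoechst33342, BioTracker Green Microtubule Cytoskeleton Dye, MitoTracker Red and Annexin V Alexa Fluor 680 were added to live cells at seeding, and imaging on a CQ1 microscope at 37°C and 5% CO2 followed compound addition. Gating by CellPathfinder machine learning separated cells into Hoechst high-intensity objects or normal cells, then normal cells into healthy, pyknosed or fragmented nuclei, then pyknosed cells into mitotic or apoptotic. Per cents of healthy-nucleus cells are reported for the tubulin, mitochondrial-mass and membrane-permeability phenotypes.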

[1] = 12 h, 1 µM, compound concentration 1 uM
[2] = 12 h, 10 µM, compound concentration 10 uM
[3] = 24 h, 1 µM, compound concentration 1 uM
[4] = 24 h, 10 µM, compound concentration 10 uM
[5] = 48 h, 1 µM, compound concentration 1 uM
[6] = 48 h, 10 µM, compound concentration 10 uM

## C[C@@H](OC[C@@]1(c2ccccc2)CC[C@]2(CCC(=O)N2)CN1)c1cc(C(F)(F)F)cc(C(F)(F)F)c1 [ROLAPITANT]
[1]
  Population Apoptotic (%): 57% and 49%
  Population Fragmented Nuclei (%): 6% and 4%
  Population Healthy Nuclei (%): 72% and 81%
  Population Hoechst High Intensity Objects (%): 7% and 8%
  Population Membrane Permeable-Phenotype (%): 5% and 3%
  Population Mitochondria Different-Phenotype (%): 25% and 28%
  Population Mitotic Cells (%): 42% and 50%
  Population Normal (%): 92% and 91%
  Population Pyknosed Nuclei (%): 21% and 14%
  Population Tubulin-Different-Phenotype (%): 66% and 80%
  Total Cell Count: 453 and 616
[2]
  Population Apoptotic (%): 56% and 70%
  Population Fragmented Nuclei (%): 4%
  Population Healthy Nuclei (%): 80% and 77%
  Population Hoechst High Intensity Objects (%): 11% and 6%
  Population Membrane Permeable-Phenotype (%): 4% and 2%
  Population Mitochondria Different-Phenotype (%): 35% and 40%
  Population Mitotic Cells (%): 44% and 29%
  Population Normal (%): 88% and 93%
  Population Pyknosed Nuclei (%): 15% and 17%
  Population Tubulin-Different-Phenotype (%): 81% and 86%
  Total Cell Count: 563 and 415
[3]
  Population Apoptotic (%): 63% and 53%
  Population Fragmented Nuclei (%): 8% and 6%
  Population Healthy Nuclei (%): 75% and 80%
  Population Hoechst High Intensity Objects (%): 6% and 9%
  Population Membrane Permeable-Phenotype (%): 3% and 2%
  Population Mitochondria Different-Phenotype (%): 12% and 13%
  Population Mitotic Cells (%): 36% and 46%
  Population Normal (%): 93% and 90%
  Population Pyknosed Nuclei (%): 15% and 12%
  Population Tubulin-Different-Phenotype (%): 51% and 61%
  Total Cell Count: 631 and 823
[4]
  Population Apoptotic (%): 61%
  Population Fragmented Nuclei (%): 7%
  Population Healthy Nuclei (%): 81% and 77%
  Population Hoechst High Intensity Objects (%): 12% and 9%
  Population Membrane Permeable-Phenotype (%): 3%
  Population Mitochondria Different-Phenotype (%): 21% and 27%
  Population Mitotic Cells (%): 38%
  Population Normal (%): 87% and 90%
  Population Pyknosed Nuclei (%): 11% and 15%
  Population Tubulin-Different-Phenotype (%): 70% and 69%
  Total Cell Count: 730 and 604
[5]
  Population Apoptotic (%): 35% and 28%
  Population Fragmented Nuclei (%): 12% and 11%
  Population Healthy Nuclei (%): 82% and 83%
  Population Hoechst High Intensity Objects (%): 8% and 11%
  Population Membrane Permeable-Phenotype (%): 5% and 3%
  Population Mitochondria Different-Phenotype (%): 1% and 2%
  Population Mitotic Cells (%): 64% and 71%
  Population Normal (%): 91% and 88%
  Population Pyknosed Nuclei (%): 4% and 5%
  Population Tubulin-Different-Phenotype (%): 23% and 39%
  Total Cell Count: 1671
[6]
  Population Apoptotic (%): 50% and 48%
  Population Fragmented Nuclei (%): 11% and 8%
  Population Healthy Nuclei (%): 83% and 84%
  Population Hoechst High Intensity Objects (%): 9%
  Population Membrane Permeable-Phenotype (%): 6% and 3%
  Population Mitochondria Different-Phenotype (%): 4% and 11%
  Population Mitotic Cells (%): 49% and 51%
  Population Normal (%): 90%
  Population Pyknosed Nuclei (%): 5% and 7%
  Population Tubulin-Different-Phenotype (%): 53% and 48%
  Total Cell Count: 1126 and 904

## COc1cc(OC)cc(C(=O)NNC(=O)Nc2cccc3ccccc23)c1
[1]
  Population Apoptotic (%): 42% and 53%
  Population Fragmented Nuclei (%): 2% and 1%
  Population Healthy Nuclei (%): 86% and 85%
  Population Hoechst High Intensity Objects (%): 4%
  Population Membrane Permeable-Phenotype (%): 1% and 2%
  Population Mitochondria Different-Phenotype (%): 14% and 16%
  Population Mitotic Cells (%): 57% and 46%
  Population Normal (%): 95%
  Population Pyknosed Nuclei (%): 10% and 13%
  Population Tubulin-Different-Phenotype (%): 43% and 47%
  Total Cell Count: 709 and 572
[2]
  Population Apoptotic (%): 42% and 34%
  Population Fragmented Nuclei (%): 3%
  Population Healthy Nuclei (%): 84% and 83%
  Population Hoechst High Intensity Objects (%): 6% and 4%
  Population Membrane Permeable-Phenotype (%): 5% and 4%
  Population Mitochondria Different-Phenotype (%): 15% and 12%
  Population Mitotic Cells (%): 57% and 65%
  Population Normal (%): 93% and 95%
  Population Pyknosed Nuclei (%): 12% and 13%
  Population Tubulin-Different-Phenotype (%): 60% and 46%
  Total Cell Count: 571 and 696
[3]
  Population Apoptotic (%): 25% and 34%
  Population Fragmented Nuclei (%): 3%
  Population Healthy Nuclei (%): 90% and 89%
  Population Hoechst High Intensity Objects (%): 8% and 6%
  Population Membrane Permeable-Phenotype (%): 2%
  Population Mitochondria Different-Phenotype (%): 4%
  Population Mitotic Cells (%): 74% and 65%
  Population Normal (%): 91% and 93%
  Population Pyknosed Nuclei (%): 5% and 6%
  Population Tubulin-Different-Phenotype (%): 28% and 29%
  Total Cell Count: 1130 and 899
[4]
  Population Apoptotic (%): 36% and 29%
  Population Fragmented Nuclei (%): 4% and 6%
  Population Healthy Nuclei (%): 84% and 86%
  Population Hoechst High Intensity Objects (%): 6% and 4%
  Population Membrane Permeable-Phenotype (%): 4% and 3%
  Population Mitochondria Different-Phenotype (%): 9% and 4%
  Population Mitotic Cells (%): 63% and 70%
  Population Normal (%): 93% and 95%
  Population Pyknosed Nuclei (%): 11% and 6%
  Population Tubulin-Different-Phenotype (%): 50% and 27%
  Total Cell Count: 700 and 1003
[5]
  Population Apoptotic (%): 8% and 15%
  Population Fragmented Nuclei (%): 12% and 9%
  Population Healthy Nuclei (%): 84% and 87%
  Population Hoechst High Intensity Objects (%): 9%
  Population Membrane Permeable-Phenotype (%): 4%
  Population Mitochondria Different-Phenotype (%): 0%
  Population Mitotic Cells (%): 91% and 84%
  Population Normal (%): 91% and 90%
  Population Pyknosed Nuclei (%): 3% and 2%
  Population Tubulin-Different-Phenotype (%): 11% and 16%
  Total Cell Count: 2889 and 1933
[6]
  Population Apoptotic (%): 8% and 17%
  Population Fragmented Nuclei (%): 10% and 12%
  Population Healthy Nuclei (%): 82% and 84%
  Population Hoechst High Intensity Objects (%): 6% and 8%
  Population Membrane Permeable-Phenotype (%): 4% and 5%
  Population Mitochondria Different-Phenotype (%): 3% and 0%
  Population Mitotic Cells (%): 91% and 82%
  Population Normal (%): 93% and 91%
  Population Pyknosed Nuclei (%): 6% and 3%
  Population Tubulin-Different-Phenotype (%): 30% and 17%
  Total Cell Count: 1120 and 2017
